Activity calls are given as the source filed them. The rule behind the calls is not given here.
Experiments:
[1] = Partition coefficient (logP); assay type: physicochemical; settings: octanol/water
[2] = test system: Canis familiaris; assay: Antisecretory dose in mg/kg required for 50% inhibition in dogs by intravenous administration; assay type: functional, Canis lupus familiaris
How it was run: (§1)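 Pentagastrin-stimulated Heidenhain pouch dogs were dosed iv, and acid output was titrated from 30-min collections. Percent inhibition compares the lowest post-dose output with the pre-dose mean. The dose giving 50% inhibition came from linear regression of log dose on percent inhibition in n dogs.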

[3] = test system: Canis familiaris; assay: Maximum percent inhibition of acid output in pentagastrin-stimulated Heidenhain pouch dog following 1 mg/kg i.v. administration.; assay type: functional; settings: Canis lupus familiaris, route intravenous
How it was run: (§2)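 Fasted unanesthetized Heidenhain pouch dogs, with acid output stimulated to near maximum by continuous pentagastrin infusion into a leg vein. Gastric juice was collected every 30 min, ten collections per dog. Acid was titrated to pH 7.4 with 0.1 N NaOH. Compound or vehicle was given iv 90 min after the infusion started. Percent inhibition compares the lowest post-dose acid output with the mean output just before dosing. Single experiments.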

[4] = target: Histamine H2 receptor (Cavia porcellus) (UniProt P47747); assay: Dissociation constant of H2 receptor antagonist activity against guinea pig atrium; assay type: functional, tissue-based; settings: Cardiac atrium
Sequence of Histamine H2 receptor (Cavia porcellus) (P47747 whole entry): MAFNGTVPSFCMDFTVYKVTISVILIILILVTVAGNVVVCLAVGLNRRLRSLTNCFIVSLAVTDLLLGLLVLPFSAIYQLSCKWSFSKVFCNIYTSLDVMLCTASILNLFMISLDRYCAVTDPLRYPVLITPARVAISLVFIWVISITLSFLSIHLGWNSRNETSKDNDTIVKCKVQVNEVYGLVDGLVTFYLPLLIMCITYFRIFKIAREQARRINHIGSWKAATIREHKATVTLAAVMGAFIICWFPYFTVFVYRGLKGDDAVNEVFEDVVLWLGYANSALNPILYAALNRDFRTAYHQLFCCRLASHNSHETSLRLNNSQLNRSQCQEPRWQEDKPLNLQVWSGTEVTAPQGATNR

[5] = species on record: Canis familiaris; assay: Effective dose for acid output in pentagastrin-stimulated Heidenhain pouch dog; assay type: functional, Canis lupus familiaris; how it was run: as §1
[6] = test system: Canis familiaris; assay: Maximum percent inhibition of acid output in pentagastrin-stimulated Heidenhain pouch dog at dose (8 mg/kg) administered intravenously; assay type: functional; settings: Canis lupus familiaris, iv; how it was run: as §2
[7] = test system: Canis familiaris; assay: Maximum percent inhibition of acid output in pentagastrin-stimulated Heidenhain pouch dog at dose (5 mg/kg) administered intravenously; assay type: functional; settings: Canis lupus familiaris, iv; how it was run: as §2
[8] = test system: Canis familiaris; assay: Maximum percent inhibition of acid output in pentagastrin-stimulated Heidenhain pouch dog following 10 mg/kg i.v. administration.; assay type: functional; settings: Canis lupus familiaris, route intravenous; how it was run: as §2
[9] = test system: Canis familiaris; assay: Maximum percent inhibition of acid output in pentagastrin-stimulated Heidenhain pouch dog at dose (25 mg/kg) administered intravenously; assay type: functional; settings: Canis lupus familiaris, iv; how it was run: as §2
[10] = test system: Canis familiaris; assay: Maximum percent inhibition of acid output in pentagastrin-stimulated Heidenhain pouch dog at dose (23 mg/kg) administered intravenously; assay type: functional; settings: Canis lupus familiaris, iv; how it was run: as §2
[11] = test system: Canis familiaris; assay: Maximum percent inhibition of acid output in pentagastrin-stimulated Heidenhain pouch dog at dose(mg/kg) administered intravenously; assay type: functional, Canis lupus familiaris; how it was run: as §2
[12] = target: Histamine H2 receptor (Cavia porcellus) (UniProt P47747); assay: Dissociation constant of H2 receptor antagonist activity against guinea pig atrium;NA means not active; assay type: functional, tissue-based; settings: Cardiac atrium
How it was run: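 Right atria from guinea pigs killed by a blow to the head, hung isometrically in oxygenated (95% O2/5% CO2) Krebs–Henseleit buffer at pH 7.4 and 32 ± 2 °C, and stabilized about 1 h. Histamine dose–response curves were run before and after antagonist at set final concentrations, with 3- or 30-min drug equilibration. DR is the ratio of half-maximal histamine concentrations. KB = B/(DR − 1). Schild slope is log(DR − 1) vs log B.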

[13] = test system: Canis familiaris; assay: Maximum percent inhibition of acid output in pentagastrin-stimulated Heidenhain pouch dog at dose (0.5 mg/kg) administered intravenously; assay type: functional; settings: Canis lupus familiaris, iv; how it was run: as §2
[14] = test system: Canis familiaris; assay: Maximum percent inhibition of acid output in pentagastrin-stimulated Heidenhain pouch dog at dose (9 mg/kg) administered intravenously; assay type: functional; settings: Canis lupus familiaris, iv; how it was run: as §2

SMILES	logP [1]	-Log I50 [2]	inhibition in vivo at 1 mg/kg [3]	KB [4]	inhibition in vivo at 10 mg/kg [8]	other results
Nc1n[nH]c(-c2ccnc(NCc3ccc(Cl)cc3)c2)n1	2.85	-0.428	21%	0.3 µM		
CCNc1cc(-c2n[nH]c(N)n2)ccn1	1.13	-0.028		0.23 µM		ED50 [5]: 0.87 mg/kg
CC(C)(C)c1ccc(CNc2cc(-c3n[nH]c(N)n3)ccn2)cc1				0.14 µM		inhibition in vivo at 8 mg/kg [6]: 0%
CCCNc1cc(-c2n[nH]c(N)n2)ccn1	1.61	-0.379	33%	0.77 µM		inhibition in vivo at 5 mg/kg [7]: 64%
Cc1n[nH]c(-c2ccnc(Cc3ccccc3)c2)n1					31%	
Cc1nc(-c2ccncc2)c[nH]1						inhibition in vivo at 25 mg/kg [9]: 56%
CCNc1cc(-c2nc[nH]n2)ccn1				5 µM	29%	
CCNc1cc(-c2c[nH]c(C)n2)ccn1				1.4 µM	55%	
CN/C(=N\CCSCc1nc[nH]c1C)NC#N [CIMETIDINE]						ED50 [5]: 1.02 mg/kg
CCNc1cc(-c2c[nH]cn2)ccn1				0.59 µM	27%	
C=CCNc1cc(-c2nc(N)n[nH]2)ccn1	1.26	-0.37	31%	0.48 µM		
Cc1ccc(CNc2cc(-c3n[nH]c(N)n3)ccn2)cc1	2.69	-1.03		0.13 µM		inhibition in vivo at 5 mg/kg [7]: 33%
CCCCCCNc1cc(-c2n[nH]c(N)n2)ccn1	3.3	-1.2		0.27 µM	40%	
CCNc1cc(-c2n[nH]c(NC)n2)ccn1			35%	1.3 µM	72%	
Nc1n[nH]c(-c2ccnc(Nc3ccccc3)c2)n1					0%	
Nc1n[nH]c(-c2ccnc(NCCc3ccccc3)c2)n1	2.63	-1		1.9 µM	50%	
Nc1n[nH]c(-c2ccncc2)n1				42 µM	43%	inhibition in vivo at 23 mg/kg [10]: 73%
Nc1n[nH]c(-c2ccnc(NCCO)c2)n1	0.24	-1.31		2 µM	34%	
CCCCCCCCCCNc1cc(-c2n[nH]c(N)n2)ccn1	4.07	-1.7				Inhibition [11]: 14%; Kb [4]: 4.78 µM
Nc1n[nH]c(-c2ccnc(NCc3ccccc3)c2)n1	2.15	-0.568	21%	0.71 µM	72%	
CCNc1cc(-c2n[nH]c(Cc3ccccc3)n2)ccn1					19%	KB [12]: inactive

SMILES	logP [1]	-Log I50 [2]	inhibition in vivo at 1 mg/kg [3]	KB [4]	inhibition in vivo at 10 mg/kg [8]	other results
Cc1n[nH]c(-c2ccnc(CO)c2)n1				23 µM	7%	
CCCc1cc(-c2n[nH]c(N)n2)ccn1				4 µM		inhibition in vivo at 5 mg/kg [7]: 0%
CC(C)Nc1cc(-c2n[nH]c(N)n2)ccn1				3.6 µM		inhibition in vivo at 5 mg/kg [7]: 52%
CCCc1n[nH]c(-c2ccnc(NCC)c2)n1				11 µM	45%	
CCNc1cc(-c2c[nH]c(N)n2)ccn1			22%	3.3 µM	74%	
Cc1ccc(CNc2cc(-c3n[nH]c(N)n3)ccn2)cc1C	3.08	-0.718		0.11 µM		inhibition in vivo at 5 mg/kg [7]: 49%
Nc1n[nH]c(-c2ccnc(NCCCc3ccccc3)c2)n1	3.05				30%	
Cc1cc(-c2n[nH]c(N)n2)ccn1			26%	13 µM		inhibition in vivo at 5 mg/kg [7]: 60%
CCNc1cc(-c2n[nH]c(NCC)n2)ccn1			38%	4.7 µM		inhibition in vivo at 0.5 mg/kg [13]: 21%
CCc1cc(-c2n[nH]c(N)n2)ccn1				1.8 µM		inhibition in vivo at 5 mg/kg [7]: 55%
CCNc1cc(-c2n[nH]c(CC)n2)ccn1				1.3 µM		inhibition in vivo at 5 mg/kg [7]: 17%
CCNc1cc(-c2n[nH]c(CO)n2)ccn1			20%	4.5 µM	53%	
CCNc1cc(-c2n[nH]c(C)n2)ccn1			35%	0.55 µM		
CCN(C)c1cc(-c2n[nH]c(N)n2)ccn1			42%			
CN(C)c1cc(-c2n[nH]c(N)n2)ccn1			48%	3.2 µM		inhibition in vivo at 5 mg/kg [7]: 80%
CCCCNc1cc(-c2n[nH]c(N)n2)ccn1	2.15	-0.5	29%	0.67 µM		inhibition in vivo at 9 mg/kg [14]: 69%
COCCNc1cc(-c2n[nH]c(N)n2)ccn1	0.94	-0.88	11%	3.5 µM	50%	
Nc1cc(-c2n[nH]c(N)n2)ccn1	0.11	-0.306		2.2 µM		ED50 [5]: 2.35 mg/kg
CNc1cc(-c2n[nH]c(N)n2)ccn1	0.694	0	50%	0.56 µM		
Nc1n[nH]c(-c2ccnc(N3CCCC3)c2)n1			0%			
Cc1cc(-c2c[nH]c(C)n2)ccn1				4.6 µM	24%	

Reference: ChEMBL document CHEMBL1123101, “Pseudosymmetry and bioisosterism in biaryl pyridyl competitive histamine H2-receptor antagonists” (J Med Chem, 1985)
